Measurements as given in ChEMBL document CHEMBL2417414, “Total synthesis and biological evaluation of clavaminol-G and its analogs” (Eur J Med Chem, 2013).
Converted amounts (≈) assume the structure as drawn.

What was measured:
[1] = system: Candida albicans; experiment: Antifungal activity against Candida albicans MTCC 4748 after 24 hrs by well diffusion method; type: functional; details: MTCC 4748, 24 h
Procedure, shortened: (§1)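 Agar well diffusion on Mueller-Hinton agar seeded with 0.1 mL of suspension at 1.5 × 10^8 CFU/mL (0.5 McFarland). Fluconazole and miconazole served as positive controls, DMSO as negative control. Plates incubated 24 h at 30 °C. MIC taken as the lowest amount giving an inhibition zone; duplicates, mean reported.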

[2] = system: Candida albicans; experiment: Antifungal activity against Candida albicans MTCC 3018 after 24 hrs by well diffusion method; type: functional; details: MTCC 3018, 24 h; procedure, shortened: as §1
[3] = system: Candida albicans; experiment: Antifungal activity against Candida albicans MTCC 183 after 24 hrs by well diffusion method; type: functional; details: MTCC 183, 24 h; procedure, shortened: as §1
[4] = system: Candida albicans; experiment: Antifungal activity against Candida albicans MTCC 1637 after 24 hrs by well diffusion method; type: functional; details: MTCC 1637, 24 h; procedure, shortened: as §1
[5] = system: [Candida] aaseri; experiment: Antifungal activity against Candida aaseri MTCC 1962 after 24 hrs by well diffusion method; type: functional; details: Yamadazyma aaseri, MTCC 1962, 24 h
Procedure, shortened: (§2)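 MTCC strains spread on Mueller-Hinton agar plates with 0.1 mL of suspension at 1.5 × 10^8 CFU/mL (0.5 McFarland). Neomycin served as the antibacterial control, fluconazole and miconazole as antifungal controls, and DMSO as the negative control. Plates incubated 24 h at 30 °C. MIC was taken as the lowest amount giving an inhibition zone. Duplicates, mean reported.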

[6] = system: Candida parapsilosis; experiment: Antifungal activity against Candida parapsilosis MTCC 1744 after 24 hrs by well diffusion method; type: functional; details: Lodderomyces parapsilosis, MTCC 1744, 24 h; procedure, shortened: as §2
[7] = system: Nakaseomyces glabratus; experiment: Antifungal activity against Candida glabrata MTCC 3019 after 24 hrs by well diffusion method; type: functional; details: MTCC 3019, 24 h; procedure, shortened: as §2
[8] = system: Candida albicans; experiment: Antifungal activity against Candida albicans MTCC 854 after 24 hrs by well diffusion method; type: functional; details: MTCC 854, 24 h; procedure, shortened: as §1
[9] = system: Pichia kudriavzevii; experiment: Antifungal activity against Issatchenkia orientalis MTCC 3020 after 24 hrs by well diffusion method; type: functional; details: MTCC 3020, 24 h; procedure, shortened: as §2
[10] = system: Pichia sporocuriosa; experiment: Antifungal activity against Issatchenkia hanoiensis MTCC 4755 after 24 hrs by well diffusion method; type: functional; details: MTCC 4755, 24 h; procedure, shortened: as §2
[11] = system: Candida albicans; experiment: Antifungal activity against Candida albicans MTCC 7315 after 24 hrs by well diffusion method; type: functional; details: MTCC 7315, 24 h; procedure, shortened: as §1
[12] = system: Candida albicans; experiment: Antifungal activity against Candida albicans MTCC 3017 after 24 hrs by well diffusion method; type: functional; details: MTCC 3017, 24 h; procedure, shortened: as §1
[13] = system: Candida albicans; experiment: Antifungal activity against Candida albicans MTCC 3958 after 24 hrs by well diffusion method; type: functional; details: MTCC 3958, 24 h; procedure, shortened: as §1
[14] = system: A549; experiment: Cytotoxicity against human A549 cells by MTT assay; type: functional, cell-based
Procedure, shortened: (§3)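 MTT assay on ATCC lines: A549 (CCL-185, alveolar adenocarcinoma), HeLa (CCL-2, cervical), MDA-MB-231 (HTB-26) and MCF7 (HTB-22, breast adenocarcinoma). IC50 calculated from absorbance dose–response curves. Values are the average of two independent experiments.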

[15] = system: MDA-MB-231; experiment: Cytotoxicity against human MDA-MB-231 cells by MTT assay; type: functional, cell-based; procedure, shortened: as §3
[16] = system: MCF7; experiment: Cytotoxicity against human MCF7 cells by MTT assay; type: functional, cell-based; procedure, shortened: as §3
[17] = system: HeLa; experiment: Cytotoxicity against human HeLa cells by MTT assay; type: functional, cell-based; procedure, shortened: as §3
[18] = system: Bacillus subtilis; experiment: Antibacterial activity against Bacillus subtilis MTCC 121 after 24 hrs by well diffusion method; type: functional; details: MTCC 121, 24 h; procedure, shortened: as §2
[19] = system: Micrococcus luteus; experiment: Antibacterial activity against Micrococcus luteus MTCC 2470 after 24 hrs by well diffusion method; type: functional; details: MTCC 2470, 24 h; procedure, shortened: as §2
[20] = system: Staphylococcus aureus; experiment: Antibacterial activity against Staphylococcus aureus MTCC 96 after 24 hrs by well diffusion method; type: functional; details: MTCC 96, 24 h; procedure, shortened: as §2
[21] = system: Escherichia coli; experiment: Antibacterial activity against Escherichia coli MTCC 739 after 24 hrs by well diffusion method; type: functional; details: MTCC 739, 24 h; procedure, shortened: as §2
[22] = system: Raoultella planticola; experiment: Antibacterial activity against Klebsiella planticola MTCC 530 after 24 hrs by well diffusion method; type: functional; details: MTCC 530, 24 h; procedure, shortened: as §2
[23] = system: Staphylococcus aureus; experiment: Antibacterial activity against Staphylococcus aureus MLS16 MTCC 2940 after 24 hrs by well diffusion method; type: functional; details: MLS16 MTCC 2940, 24 h; procedure, shortened: as §2
[24] = system: Pseudomonas aeruginosa; experiment: Antibacterial activity against Pseudomonas aeruginosa MTCC 2453 after 24 hrs by well diffusion method; type: functional; details: MTCC 2453, 24 h; procedure, shortened: as §2
[25] = Homo sapiens, A549, read-out: IC50
[26] = Homo sapiens, MDA-MB-231, read-out: IC50
[27] = Homo sapiens, MCF7, read-out: IC50
[28] = Homo sapiens, HeLa, read-out: IC50

Compound	MIC [1] [µg/mL]	MIC [2] [µg/mL]	MIC [3] [µg/mL]	MIC [4] [µg/mL]	MIC [5] [µg/mL]	MIC [6] [µg/mL]	MIC [7] [µg/mL]	MIC [8] [µg/mL]	MIC [9] [µg/mL]	MIC [10] [µg/mL]	MIC [11] [µg/mL]	MIC [12] [µg/mL]	MIC [13] [µg/mL]	IC50 ([15]; mda-mb-231)	IC50 ([16]; mcf7)	IC50 [14, 25] [µM]	IC50 [15, 26] [µM]	IC50 [16, 27] [µM]	IC50 [17, 28] [µM]	also measured
Clc1ccc(COC(Cn2ccnc2)c2ccc(Cl)cc2Cl)c(Cl)c1 (stereo not drawn) [MICONAZOLE]	9.37 (≈ 22.5 µM)	9.37 (≈ 22.5 µM)	9.37 (≈ 22.5 µM)	9.37 (≈ 22.5 µM)	9.37 (≈ 22.5 µM)	9.37 (≈ 22.5 µM)	9.37 (≈ 22.5 µM)	9.37 (≈ 22.5 µM)	9.37 (≈ 22.5 µM)	9.37 (≈ 22.5 µM)	9.37 (≈ 22.5 µM)	9.37 (≈ 22.5 µM)	9.37 (≈ 22.5 µM)	–	–	–	–	–	–	–
NCC(O)CCCCCCCCC(=O)O (stereo not drawn)	–	–	–	–	–	–	–	–	–	–	–	–	–	Not Active	Not Active	–	–	–	–	IC50 ([14]; a549): Not Active; IC50 ([17]; hela): Not Active
COC(=O)CCCCCCCCC(O)CN (stereo not drawn)	–	–	–	–	–	–	–	–	–	–	–	–	–	–	–	7.89	29.8	10.2	3.59	–
COc1cccc2c1C(=O)c1c(O)c3c(c(O)c1C2=O)C[C@@](O)(C(=O)CO)C[C@@H]3O[C@H]1C[C@H](N)[C@H](O)[C@H](C)O1 [DOXORUBICIN]	–	–	–	–	–	–	–	–	–	–	–	–	–	–	–	–	0.5	1.05	–	–
OC(Cn1cncn1)(Cn1cncn1)c1ccc(F)cc1F [FLUCONAZOLE]	37.5 (≈ 122 µM)	37.5 (≈ 122 µM)	37.5 (≈ 122 µM)	75 (≈ 245 µM)	37.5 (≈ 122 µM)	18.8 (≈ 61.2 µM)	75 (≈ 245 µM)	37.5 (≈ 122 µM)	150 (≈ 490 µM)	75 (≈ 245 µM)	37.5 (≈ 122 µM)	75 (≈ 245 µM)	75 (≈ 245 µM)	–	–	–	–	–	–	–
NCC(O)CCCCCCCCCO (stereo not drawn)	–	–	–	–	–	–	–	–	–	–	–	–	–	Not Active	Not Active	16.2	–	–	8.79	–
CCCCCCCCCC(O)CNC(C)=O (stereo not drawn)	–	–	–	–	–	–	–	–	–	–	–	–	–	Not Active	Not Active	–	–	–	–	IC50 ([14]; a549): Not Active; IC50 ([17]; hela): Not Active
CCCCCCCCCC(O)CN (stereo not drawn)	18.8 (≈ 100 µM)	18.8 (≈ 100 µM)	18.8 (≈ 100 µM)	18.8 (≈ 100 µM)	18.8 (≈ 100 µM)	18.8 (≈ 100 µM)	18.8 (≈ 100 µM)	18.8 (≈ 100 µM)	18.8 (≈ 100 µM)	18.8 (≈ 100 µM)	18.8 (≈ 100 µM)	18.8 (≈ 100 µM)	18.8 (≈ 100 µM)	–	–	6.78	4.02	3.88	4.36	MIC [18]: 18.8 µg/mL (≈ 100 µM); MIC [19]: 18.8 µg/mL (≈ 100 µM); MIC [20]: 18.8 µg/mL (≈ 100 µM); MIC [21]: 18.8 µg/mL (≈ 100 µM); MIC [22]: 18.8 µg/mL (≈ 100 µM); MIC [23]: 18.8 µg/mL (≈ 100 µM); MIC [24]: 18.8 µg/mL (≈ 100 µM)
